{
  "source": "paper PMC3031448",
  "about": "(Journal of natural products, 2009)",
  "key": {"[1]": {"system": "Pseudomonas aeruginosa 27853", "test": "Antimicrobial broth dilution assay, P. aeruginosa", "format": "cell-based", "method_in_brief": "(§1)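 Broth microdilution in microtiter format at 37 °C against the ATCC strains, with MIC as the read-out. C. albicans was grown in Sabouraud dextrose broth; MRSA and P. aeruginosa were grown in cation-supplemented Mueller-Hinton broth.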"}, "Candida albicans 44506": {"system": "Candida albicans 44506", "test": "Antimicrobial broth dilution assay, C. albicans", "format": "cell-based", "method_in_brief": "as §1"}, "[2]": {"system": "PANC-1 human pancreatic carcinoma cells", "test": "Cell cycle analysis by flow cytometry", "format": "cell-based", "details": "PANC-1, 24 h, doses ≤ 46.5 μM"}, "Plasma stability, human": {"test": "Plasma stability, human", "format": "in vitro ADME", "details": "3 h, both test concentrations"}, "Plasma stability, mouse": {"test": "Plasma stability, mouse", "format": "in vitro ADME", "details": "3 h, both test concentrations"}, "Plasma protein binding": {"test": "Plasma protein binding", "format": "in vitro ADME", "details": "both test concentrations"}, "[3]": {"system": "methicillin-resistant Staphylococcus aureus 700787", "test": "Antimicrobial broth dilution assay, MRSA", "format": "cell-based", "details": "methicillin-resistant Staphylococcous aureus", "method_in_brief": "as §1"}, "Solubility": {"test": "Solubility", "format": "physicochemical", "details": "three physiologically relevant pH levels"}, "DNA": {"system": "DNA", "test": "Ethidium bromide displacement", "format": "binding"}},
  "data": [
    {"smiles": "CC(=O)N(C)CCc1cc(Br)c(OCCCNc2ncn(C)c3ncnc2-3)c(Br)c1", "note": "[Aphrocallistin, aphrocallistin]", "values": [
      {"measurement": "antimicrobial activity", "setting": "[1]", "result": "did not show significant inhibition"},
      {"measurement": "antimicrobial activity", "setting": "Candida albicans 44506", "result": "did not show significant inhibition"},
      {"measurement": "cell cycle arrest", "setting": "[2]", "result": "induce G1 cell cycle arrest"},
      {"measurement": "cell cycle arrest", "setting": "[2]; listed as aphrocallistin", "result": "significant cell cycle arrest at G1"},
      {"measurement": "plasma stability", "setting": "Plasma stability, human", "result": "excellent stability"},
      {"measurement": "plasma stability", "setting": "Plasma stability, mouse", "result": "excellent stability"},
      {"measurement": "protein binding", "setting": "Plasma protein binding", "result": "moderate protein binding"},
      {"measurement": "antimicrobial activity", "setting": "[3]", "result": "did not show significant inhibition"},
      {"measurement": "solubility", "setting": "Solubility", "result": "high"},
      {"measurement": "displacement of ethidium bromide (direct DNA binding)", "setting": "DNA", "result": "no displacement of ethidium bromide was observed"}
    ]}
  ]
}
